Assay [1] addresses D(3) dopamine receptor (Rattus norvegicus, UniProt P19020). As to the kind of experiment: Displacement of [3H]spiroperidol from rat cloned dopamine D3 receptor expressed in HEK293 cells. The format is cell-based. A general note: Loss of bound radioactivity is the signal in a displacement assay; it reports binding, not function.
The target of assay [2] is D(2) dopamine receptor (Rattus norvegicus, UniProt P61169). As to the kind of experiment: Displacement of [3H]spiroperidol from rat cloned dopamine D2L receptor expressed in HEK293 cells. Type of assay: cell-based.
D(2) dopamine receptor (Rattus norvegicus, UniProt P61169), sequence (P61169 whole entry): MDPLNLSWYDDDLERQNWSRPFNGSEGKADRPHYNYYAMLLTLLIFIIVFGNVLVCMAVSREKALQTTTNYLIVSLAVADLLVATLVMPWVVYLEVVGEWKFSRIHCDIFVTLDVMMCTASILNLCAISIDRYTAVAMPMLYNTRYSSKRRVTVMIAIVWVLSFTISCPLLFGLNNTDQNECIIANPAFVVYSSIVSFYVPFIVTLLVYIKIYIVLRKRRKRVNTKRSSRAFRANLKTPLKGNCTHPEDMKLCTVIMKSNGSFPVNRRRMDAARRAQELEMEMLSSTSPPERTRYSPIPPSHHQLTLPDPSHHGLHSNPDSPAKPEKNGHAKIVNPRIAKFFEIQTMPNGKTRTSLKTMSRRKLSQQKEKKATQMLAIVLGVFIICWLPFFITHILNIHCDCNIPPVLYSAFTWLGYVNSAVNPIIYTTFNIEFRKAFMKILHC
The subject of assay [3] is Radical scavenging activity. Briefly: Antioxidant activity assessed as DPPH radical scavenging activity. The format is functional. The procedure, abridged: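 Methanolic compound solutions (20–250 µM) mixed 1:1 with 200 µM methanolic DPPH and shaken at 30 °C for 20 min. Absorbance read at 517 nm. Controls were DPPH plus methanol; methanol alone served as background. % scavenging = (A control − A sample)/A control × 100, giving IC50.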

The species named for assay [4] is Rattus norvegicus. As to the kind of experiment: Selectivity ratio of Ki for rat cloned dopamine D2L receptor to Ki for rat cloned dopamine D3 receptor.
Assay [5] relates to Rattus norvegicus. Briefly: Reversal of reserpine-induced akinesia in Sprague-Dawley rat at 5 umol/kg, sc administered 18 hrs post reserpine challenge measured for 6 hrs. The format is functional, organism-based.
Assay [6] addresses T1, D(2) dopamine receptor (Homo sapiens, UniProt P14416). As to the kind of experiment: Agonist activity at human cloned dopamine D2 receptor expressed in CHO cells by [35S]GTPgammaS binding assay. Type of assay: functional, cell-based. On the technique in general: GTPγS resists hydrolysis and so accumulates on activated G proteins.
The target in assay [7] is T1, D(2) dopamine receptor. As to the kind of experiment: Agonist activity at human cloned dopamine D2 receptor expressed in CHO cells by [35S]GTPgammaS binding assay relative to dopamine. The format is functional, cell-based.
The target of assay [8] is D(3) dopamine receptor (Homo sapiens, UniProt P35462). Briefly: Agonist activity at human cloned dopamine D3 receptor expressed in CHO cells by [35S]GTPgammaS binding assay. Type of assay: functional, cell-based.
D(3) dopamine receptor (Homo sapiens, UniProt P35462), sequence (P35462 whole entry): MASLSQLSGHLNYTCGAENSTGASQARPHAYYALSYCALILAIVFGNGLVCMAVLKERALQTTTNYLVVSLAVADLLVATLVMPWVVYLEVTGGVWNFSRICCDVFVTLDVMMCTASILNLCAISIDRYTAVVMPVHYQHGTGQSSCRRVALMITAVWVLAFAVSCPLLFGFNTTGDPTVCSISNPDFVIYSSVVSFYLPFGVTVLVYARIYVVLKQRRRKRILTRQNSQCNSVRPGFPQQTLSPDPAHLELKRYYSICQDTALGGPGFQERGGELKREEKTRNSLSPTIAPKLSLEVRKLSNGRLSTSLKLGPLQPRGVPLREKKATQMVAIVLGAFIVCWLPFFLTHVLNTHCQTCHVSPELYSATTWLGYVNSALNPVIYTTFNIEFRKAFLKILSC
Assay [9] concerns Rattus norvegicus. Briefly: Reversal of reserpine-induced akinesia in Sprague-Dawley rat at 10 umol/kg, sc administered 18 hrs post reserpine challenge measured for 6 hrs. The format is functional, organism-based.

From ChEMBL document CHEMBL2151002 (J Med Chem, 2012) come the findings set out here.

Molecules are shown by their SMILES. The source made the active and inactive calls. The rule behind the calls is not given here.

D(3) dopamine receptor (Rattus norvegicus, UniProt P19020), sequence (P19020 whole entry): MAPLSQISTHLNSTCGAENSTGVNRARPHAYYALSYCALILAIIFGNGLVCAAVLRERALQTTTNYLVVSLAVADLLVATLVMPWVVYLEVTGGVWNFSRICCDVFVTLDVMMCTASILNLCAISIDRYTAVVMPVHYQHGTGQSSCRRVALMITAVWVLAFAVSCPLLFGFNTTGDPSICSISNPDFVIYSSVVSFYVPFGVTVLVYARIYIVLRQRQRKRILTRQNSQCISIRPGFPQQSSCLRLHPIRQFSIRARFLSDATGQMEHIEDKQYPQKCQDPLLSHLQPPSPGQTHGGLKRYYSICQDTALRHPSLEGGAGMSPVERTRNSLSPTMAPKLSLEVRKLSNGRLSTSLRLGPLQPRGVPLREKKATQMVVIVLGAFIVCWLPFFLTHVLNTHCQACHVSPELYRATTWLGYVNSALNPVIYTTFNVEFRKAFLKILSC
T1 sequence (P14416 whole entry): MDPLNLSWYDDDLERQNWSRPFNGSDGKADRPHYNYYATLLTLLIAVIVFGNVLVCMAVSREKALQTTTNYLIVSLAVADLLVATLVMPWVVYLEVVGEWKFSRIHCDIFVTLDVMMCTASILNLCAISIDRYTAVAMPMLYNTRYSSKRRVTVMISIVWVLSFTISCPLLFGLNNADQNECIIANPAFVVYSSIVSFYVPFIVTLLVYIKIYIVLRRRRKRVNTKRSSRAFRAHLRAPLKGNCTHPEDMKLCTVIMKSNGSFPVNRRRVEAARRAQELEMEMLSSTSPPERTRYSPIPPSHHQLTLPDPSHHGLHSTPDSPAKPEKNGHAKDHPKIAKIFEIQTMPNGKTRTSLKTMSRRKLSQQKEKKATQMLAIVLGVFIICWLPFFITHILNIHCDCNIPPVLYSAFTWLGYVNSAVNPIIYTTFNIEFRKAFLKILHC

Take `CCCN(CCN1CCN(C(=O)c2cc3ccccc3[nH]2)CC1)C1CCc2nc(N)sc2C1` (racemic): the figures for the Ki in [1] and in assay [2] were 4.59 nM and 852 nM, respectively. For the same molecule, the Activity result in [3] is “Dose-dependent effect”.

As to `CCCN(CCN1CCN(Cc2cc3ccccc3[nH]2)CC1)C1CCc2c(O)cccc2C1` (configuration not stated), the Ratio Ki in assay [4] was 33.4. Besides, the Ki (usually a measure of affinity in units of concentration, obtained from inhibition or displacement) in assay [1] was found to be 5.48 nM; in assay [2], 183 nM.

As for `CCCN(CCN1CCN(c2ccc3[nH]ccc3c2)CC1)[C@H]1CCc2nc(N)sc2C1`, in assay [5], the result was Active. Also, the Ratio Ki in assay [4] was 17.8. The results for the Ki in assay [1] and in assay [2] were 2.19 nM and 39 nM, respectively. Also, the EC50 (commonly the midpoint of the concentration-response curve) is 2.96 nM in assay [6] and 1.26 nM in assay [8]. The Emax (commonly the size of the effect at its maximum, as opposed to the concentration needed) in [7] was 107%.

Turning to `CCCN(CCN1CCN(C(=O)c2ccc3[nH]ccc3c2)CC1)[C@H]1CCc2nc(N)sc2C1`, in [9], the result was inactive. In assay [4], the Ratio Ki amounted to 736. In addition, the Ki in [1] turned out to be 1.4 nM; in assay [2], 1030 nM. Further, the figures for the EC50 in assay [6] and in assay [8] were 70.7 nM and 0.56 nM, respectively. The same molecule had an Emax in assay [7] of 107%.

As for `CCCN(CCN1CCN(c2ccc(-c3ccccc3)cc2)CC1)[C@H]1CCc2nc(N)sc2C1`, the EC50 worked out at 33.1 nM in [6] and 1.51 nM in assay [8]. Besides, the Emax in assay [7] was found to be 104%.

For the molecule `CCCN(CCN1CCN(Cc2ccc3[nH]ccc3c2)CC1)C1CCc2nc(N)sc2C1` (configuration not stated), the Ratio Ki in [4] is 16.4. The Ki in assay [1] is 8.07 nM; in assay [2], 132 nM.

`CCCN(CCN1CCN(C(=O)c2c[nH]c3ccccc23)CC1)[C@@H]1CCc2nc(N)sc2C1`: the Ratio Ki in assay [4] was 27.3. Also, the Ki in assay [1] is 48.2 nM; in [2], 1320 nM.

Take `CCCN(CCN1CCN(c2nccc3ccccc23)CC1)[C@H]1CCc2nc(N)sc2C1`: the Ratio Ki in [4] was 121. In assay [8], this molecule gave an EC50 of 0.82 nM.

For `CCCN(CCN1CCN(C(=O)c2c[nH]c3ccc(O)cc23)CC1)C1CCc2nc(N)sc2C1` (configuration not stated), the Ratio Ki in [4] worked out at 64.2. Also, the Ki in [1] was determined as 16.8 nM; in assay [2] it was 1080 nM.

`CCCN(CCN1CCN(C(=O)c2ccc3[nH]ccc3c2)CC1)C1CCc2nc(N)sc2C1` (racemic): the Ratio Ki in assay [4] stood at 303. Also, the figures for the Ki in assay [1] and in [2] were 4.1 nM and 1240 nM, respectively. The Activity result in assay [3] is “Dose-dependent effect”.

Consider `CCCN(CCC)CCc1cccc2c1CC(=O)N2`, for which the result in assay [5] was Active.

For the molecule `CCCN(CCN1CCN(C(=O)c2cc3ccccc3[nH]2)CC1)[C@H]1CCc2nc(N)sc2C1`, the outcome in assay [9] was inactive. Further, the Ki in assay [1] turned out to be 1.84 nM; in assay [2], 1070 nM. This molecule yielded an Emax in assay [7] of 101%. The molecule further gave an EC50 in assay [8] of 0.26 nM.

Regarding `O=C1O[C@H]([C@@H](O)CO)C(O)=C1O` [ASCORBIC ACID], in [3], the Activity result is “Dose-dependent effect” and the IC50 (usually the midpoint of a concentration-inhibition curve) is 24900 nM.

Turning to `CCCN(CCN1CCN(C(=O)c2c[nH]c3ccccc23)CC1)C1CCc2nc(N)sc2C1` (racemic), the Ratio Ki in assay [4] was 360. Also, the Ki in [1] worked out at 4.17 nM; in [2] it was 1500 nM. The Activity entry in assay [3] was “Dose-dependent effect”.

For `CCCN(CCN1CCN(Cc2ccc3[nH]ccc3c2)CC1)C1CCc2c(O)cccc2C1` (configuration not stated), in assay [4], the Ratio Ki stood at 64.5. Moreover, the Ki in assay [1] was found to be 4.17 nM; in [2], 269 nM.

For `CCCN(CCN1CCN(Cc2c[nH]c3ccccc23)CC1)C1CCc2c(O)cccc2C1` (configuration not stated), the Ratio Ki in [4] amounted to 25.6. The Ki in assay [1] came out at 3.2 nM; in assay [2] it was 82.1 nM.

With `CCCN(CCN1CCN(c2ccc3[nH]ccc3c2)CC1)C1CCc2c(O)cccc2C1` (configuration not stated), the Ratio Ki in [4] stood at 7.3. The Ki in [1] was found to be 10.4 nM; in assay [2], 76.4 nM.

`CCCN(CCN1CCN(C(=O)c2cc3ccccc3[nH]2)CC1)[C@@H]1CCc2nc(N)sc2C1`: the Ki in assay [1] worked out at 54.1 nM; in assay [2], 2560 nM.

Take `CCCN(CCN1CCN(C(=O)c2ccc3[nH]ccc3c2)CC1)[C@@H]1CCc2nc(N)sc2C1`: the Ratio Ki in [4] stood at 49.7. Besides, the Ki was 52.8 nM in assay [1] and 2630 nM in assay [2].

Take `CCCN(CCCN1CCN(C(=O)c2cc3ccccc3[nH]2)CC1)C1CCc2nc(N)sc2C1` (racemic): the Ratio Ki in [4] was found to be 334. Further, the results for the Ki in [1] and in assay [2] were 2.78 nM and 928 nM, respectively.

Regarding `CCCN(CCN1CCN(C(=O)c2c[nH]c3ccccc23)CC1)[C@H]1CCc2nc(N)sc2C1`, the Ratio Ki in assay [4] was found to be 828. Moreover, the Ki in [1] worked out at 1.09 nM; in assay [2], 902 nM. Further, the EC50 in assay [6] amounted to 86.4 nM; in assay [8], 0.87 nM. Moreover, in assay [7], the Emax worked out at 91.6%.

`CCCN(CCN1CCN(c2ccc3[nH]ccc3c2)CC1)[C@@H]1CCc2nc(N)sc2C1`: the Ratio Ki in assay [4] worked out at 8.46. Further, the Ki was found to be 15.9 nM in [1] and 134 nM in assay [2].

`CCCN(CCN1CCN(c2ccc3[nH]ccc3c2)CC1)C1CCc2nc(N)sc2C1` (racemic): in assay [4], the Ratio Ki is 24.3. Also, the Ki was 1.92 nM in [1] and 46.7 nM in [2]. The Activity entry in assay [3] is “Dose-dependent effect”. For the same molecule, the IC50 in [3] came to 14500 nM.

Turning to `CCCN(CCCCN1CCN(C(=O)c2cc3ccccc3[nH]2)CC1)C1CCc2nc(N)sc2C1` (racemic), in assay [1], the Ki is 1.74 nM.
